AHR activator: activates the human aryl hydrocarbon receptor; P35869; AHR-responsive luciferase reporter cells, luminescence; activation, % at 5 µM; hit rate 2.5% among 320,000; AID 2796; in the data active means activation above about 47%
Target sequence (P35869 whole entry, looked up): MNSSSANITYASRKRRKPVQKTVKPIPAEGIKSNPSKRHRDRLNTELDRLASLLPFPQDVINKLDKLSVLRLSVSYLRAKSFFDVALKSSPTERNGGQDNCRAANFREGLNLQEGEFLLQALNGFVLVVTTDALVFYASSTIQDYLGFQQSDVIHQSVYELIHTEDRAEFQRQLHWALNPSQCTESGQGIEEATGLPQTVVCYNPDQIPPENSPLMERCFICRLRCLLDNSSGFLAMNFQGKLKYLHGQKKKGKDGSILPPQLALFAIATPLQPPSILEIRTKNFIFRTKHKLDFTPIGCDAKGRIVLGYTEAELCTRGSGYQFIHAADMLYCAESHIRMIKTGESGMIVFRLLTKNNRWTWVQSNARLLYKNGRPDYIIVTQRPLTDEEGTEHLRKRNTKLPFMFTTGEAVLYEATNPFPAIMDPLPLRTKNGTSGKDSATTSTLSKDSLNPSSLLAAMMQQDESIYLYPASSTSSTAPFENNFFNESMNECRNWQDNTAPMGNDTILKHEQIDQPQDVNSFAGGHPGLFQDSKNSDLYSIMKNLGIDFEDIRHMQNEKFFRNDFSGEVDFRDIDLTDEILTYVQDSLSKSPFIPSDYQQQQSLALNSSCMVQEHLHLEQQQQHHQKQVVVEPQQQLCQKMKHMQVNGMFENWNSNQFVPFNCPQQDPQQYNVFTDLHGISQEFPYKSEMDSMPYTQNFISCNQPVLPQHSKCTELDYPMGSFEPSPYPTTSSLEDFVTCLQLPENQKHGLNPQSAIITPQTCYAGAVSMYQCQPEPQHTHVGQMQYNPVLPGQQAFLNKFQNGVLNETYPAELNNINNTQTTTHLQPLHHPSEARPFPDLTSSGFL
SR-BI HDL uptake: inhibitors of mouse SR-BI mediated HDL lipid uptake | AID 488896 | ldlA[mSR-BI] CHO cells, DiI-HDL uptake fluorescence, 3 h | inhibition, % at 12.5 µM | hit rate 0.96% among 320,000;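 active means mean replicate inhibition of at least 70% and a set share of replicates each scoring 70 or more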
SMARCA2 activ: SMARCA2 function activation, primary screen; AID 652017; activation, % at 9.1 µM; MG213 cells, MMTV-luciferase reporter, dexamethasone, overnight; hit rate 1% among 370,000; in the data active means activation above about 7.8%
SR-BI DiI-HDL act: activators of SR-BI mediated HDL lipid uptake; CHO ldlA[mSR-BI] cells, DiI-HDL uptake fluorescence, 3 h; 100 = double the neutral-control signal; activation, % at 12.5 µM; hit rate 0.096% among 320,000; AID 504775;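 active means mean replicate activation of at least 60% and every replicate at or above 60%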
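system = CHO ldlA[mSR-BI] cells, LDL receptor-null, SR-BI overexpressing | medium = Ham's F12 with 0.5% BSA, HEPES 25 mM, pH 7.4 | probe or stimulus = DiI-HDL 10 µg/mL | compound dosing = single-point compound dose | incubation = compound exposure 3 h, 37 °C | technique = DiI fluorescence, bottom read | read-out = cell-associated DiI fluorescence as measure of HDL uptake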
CR mimetic SO: lowers age-related superoxide in aged yeast cells; S. cerevisiae aged cells, superoxide DHE fluorescence; active compounds read low; superoxide response (% of plate mean), % at 10 µM; hit rate 0.18% among 330,000;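 active means superoxide response under a set limit, about three screen SD below normal, cut at about 65% in these data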;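 further: yeast aged for seven days with compound at 30 °C before DHE staining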
Hep lipid drop: hepatic lipid droplet formation modulation; AML12 mouse hepatocytes, oleate lipid droplets, BODIPY imaging; inhibition, % at 6.5 µM; hit rate 0.4% among 240,000; AID 1656;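 active means lipid droplet intensity inhibited by at least 50%, with more than 500 cells counted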
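Material – mouse AML12 hepatocyte cell line, fixed after treatment · Compound dosing – one dose, 6.5 µM compound · Times – compound with oleate, overnight · Measured by – Image-based BODIPY and DAPI two-channel analysis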
A number is an active result; - = inactive; . = not tested or not shown. A selection: hits, their analogues and other compounds. The true share with any hit is near 4.3%.

SMILES	AHR activator	SR-BI HDL uptake	SMARCA2 activ	SR-BI DiI-HDL act	CR mimetic SO	Hep lipid drop
Cc1cccnc1Nc1nc(-c2ccc(O)cc2O)cs1	61	71	-	-	-	.
Cc1cc(O)cc(=O)n1-c1cccc([N+](=O)[O-])c1	.	.	-	.	.	.
O=C(/C=C/c1ccco1)Oc1cc(Br)cc(/C=N/NC(=O)c2ccccc2O)c1	-	133.7	-	-	-	-
CCN(CC)CCC=C(c1cccs1)c1cccs1	.	-	7.9	-	.	.
CN(c1ccc(C(=O)N2CCCCCC2)cc1)S(=O)(=O)c1ccc(Cl)cc1	-	71.0	-	-	-	-
CCc1ccc(C(=O)CSc2n[nH]c(C)n2)cc1	56	-	-	-	-	.
COc1ccc(-c2cccc(C(=O)Nc3ccccc3C)c2)cc1	-	-	-	-	-	-
CC(C)C[C@H]1COc2cc(N3CCOCC3)ccc2S(=O)(=O)N1	.	.	-	.	.	.
COc1ccc(C(=O)Nc2ccc(NC(=O)c3ccccc3OC)nc2)cc1	-	79	-	-	-	-
Cc1oc(-c2ccccc2F)nc1CS(=O)CC(=O)NC1CCCC1 (configuration not stated)	-	85	-	-	-	-
Cc1cccc(N2CCN(C(=O)c3cc4c(=O)n(C)c5ccccc5c4n3C)CC2C)c1 (configuration not stated)	68	.	.	.	-	.
C[C@H]1COc2cc(Br)ccc2S(=O)(=O)N1Cc1cn(CC2CCCCC2)nn1	.	.	-	.	.	.
COc1cccc(OC)c1C(=O)Nc1cc(C)nn1-c1nc2ccccc2[nH]1	-	-	-	-	-	-
COc1ccc(-c2sc3ccccc3c2/C=C/c2ccc(N)cc2)cc1	54	-	-	-	-	.
CN(C)c1cccc(/C=C2\CC3(OC(=O)c4ccco4)CCCN2C3)c1 (configuration not stated)	.	.	-	.	.	.
O=C(N[C@H](C(=O)N1CCC[C@H]1C(=O)NC1CCCC1)C1CCCCC1)c1ccc(Cl)c(Cl)c1	.	.	-	.	.	.
CN(c1cccc(NC(=O)CN(c2ccc(C34CC5CC(CC(C5)C3)C4)cc2)S(C)(=O)=O)c1)S(C)(=O)=O	-	-	.	76.4	-	.
O=C(c1ccc(CS(=O)c2ccccc2Cl)o1)N1CCN(c2ccccn2)CC1 (configuration not stated)	59	-	-	-	-	-
Cc1nnc(SCCC(=O)Nc2nc(-c3ccccc3)ns2)s1	67	-	-	-	-	-
CCN(C(=O)c1ccco1)c1nc(CC(=O)Nc2ccc(Cl)cc2)cs1	78	-	-	-	-	.
COc1ccc(/C=C2\SC(=O)N(CCCC(=O)Nc3ccc(C(=O)O)cc3)C2=O)cc1OC	-	-	-	-	-	-
O=C(OCCNc1nc(-c2ccccc2)nc2ccccc12)c1cccnc1	48	-	-	-	-	-
Cc1cc(C)n2nc(-c3sccc3-n3c(C)ccc3C)cc2n1	52.0	-	-	-	-	.
CCN(CC)S(=O)(=O)c1ccc(N2CCCC2)c(NC(=O)c2nn(C)c(=O)c3ccccc23)c1	-	-	-	-	-	.
O=C(CSC1=NCCN1)Nc1cccc([N+](=O)[O-])c1	-	82	-	-	-	-
SMILES	AHR activator	SR-BI HDL uptake	SMARCA2 activ	SR-BI DiI-HDL act	CR mimetic SO	Hep lipid drop
Cc1cc(N(C)C(=O)c2ccc3c(c2)S(=O)(=O)c2cc(Cl)ccc2C3=O)c(C(F)(F)F)o1	-	74.1	-	-	-	.
Nc1[nH]c(C(=O)c2ccccc2)c(-c2ccc3ccccc3c2)c1C(=O)NCc1ccc(F)cc1	.	.	-	.	.	.
CCCCc1c(-c2ccccc2OC)ncn1Cc1c(Cl)cccc1Cl	.	.	-	.	.	.
COC(=O)[C@]12C[C@H](CC(=O)NCCCCc3ccccc3)C(=O)N(Cc3ccccc3)C1=C[C@H](COCc1ccccc1)O[C@@H]2C	.	.	-	.	.	.
O=C(Nc1ccc(F)cc1F)Nc1sccc1-c1nc2ccccc2s1	-	-	-	-	-	-
COc1ccc(OCc2cc(/C=N\NC(=O)c3ccccc3)ccc2OC)cc1	-	-	-	-	-	-
COc1ccccc1NS(=O)(=O)c1cccc(C(=O)N/N=C(\C)c2ccc(-n3ccnc3)cc2)c1	67	-	-	-	-	-
O=S(=O)(NCCN1CCCC1)c1ccc(Cl)cc1	-	-	-	-	-	-
O=C(COC(=O)/C=C/c1ccccc1Cl)NC1CCCCCC1	-	-	-	65	-	-
COC(=O)[C@]12C[C@H](CC(=O)N3CCN(C(=O)c4ccco4)CC3)C(=O)N(Cc3ccc(Cl)cc3Cl)C1=C[C@H](C1CCCC1)O[C@@H]2C	.	.	-	.	.	.
C=CCn1c2ccccc2c2nnc(SCN3C(=O)c4ccccc4C3=O)nc21	78.3	-	-	-	-	.
CC(C)[C@H](NC(=O)CC1CCCC1)C(=O)N1CCC[C@H]1C(=O)NCc1ccccc1	.	.	-	.	.	.
Cc1nn(-c2cccc(Cl)c2)c(Cl)c1/C=N/NC(=O)c1cccnc1	77.8	-	-	-	-	-
CCOC(=O)c1cnc2ccc(OC)cc2c1Nc1ccc2c(c1)OCCO2	-	-	-	-	-	.
COc1ccccc1/C=C/C(=O)Nc1cccc(S(=O)(=O)N2CCOCC2)c1	-	85	-	-	-	.
C[C@H]1Cn2cnc(C(=O)N(C)Cc3ccccc3)c2C(=O)N1	.	.	-	.	.	.
CCc1nc(SCC(=O)NCCc2ccccc2)c2oc3ccccc3c2n1	-	-	-	-	-	.
Brc1c(-c2ccccc2)nc2n1Cc1ccccc1-2	54	-	-	-	-	-
Cc1cc(NS(=O)(=O)c2ccc(NC(=O)Cc3ccccc3)cc2)no1	.	.	-	.	.	.
CCOC(=O)/C(=N\Nc1ccc(OC)cc1)c1csc(Nc2ccccc2)n1	-	99.4	7.8	-	-	-
O=C(Nc1ccc(N2CCCCC2)cc1)c1ccc2ccccc2n1	63.1	-	-	-	-	-
O=C(CSc1n[nH]c(-c2ccco2)n1)Nc1sc2c(c1C(=O)Nc1ccccc1)CCCC2	47.9	-	-	-	-	-
CC1(C)C2CC=C(/C=N/NC(=S)Nc3cccnc3)C1C2 (configuration not stated)	65.1	-	-	-	-	-
O=c1c2c(-c3cccs3)csc2ncn1/N=C/c1ccc(OC(F)F)cc1	56.3	-	-	-	-	.
CC(=O)c1cnc2cc(-c3ccc(Cl)cc3)nn2c1C	71	-	-	-	-	-
COC(=O)[C@]12C[C@H](CC(=O)NCC3CCCCC3)C(=O)N(Cc3ccc(Cl)cc3Cl)C1=C[C@H](COCc1ccccc1)O[C@@H]2C	.	.	-	.	.	.
COc1cccc(C(=O)Nc2ccc(F)cc2F)c1	-	-	-	-	-	-
O=C1NC(c2ccc3c(c2)OCO3)c2c(-c3ccccc3)n[nH]c21 (configuration not stated)	.	.	-	.	.	.
CN(C)CCN(C(=O)/C=C/c1cccs1)c1nc2ccc(F)cc2s1	48.9	-	-	-	-	-

Assay outcomes: PubChem BioAssay, several laboratories
